These results are taken from ChEMBL document CHEMBL1817562, “Docking and SAR studies of D- and L-isofagomine isomers as human β-glucocerebrosidase inhibitors” (Bioorg Med Chem, 2011).

Bounds are passed on as bounds.

One experiment relates to Coffea. The experiment can be described thus: Inhibition of coffee beans alpha-galactosidase assessed as production of p-nitrophenol at 1000 uM by spectrophotometry. A digest of the protocol: (§1)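 p-Nitrophenyl glycoside matched to each enzyme, 2 mM, with enzyme at that enzyme's optimum pH: Penicillium decumbens α-L-rhamnosidase pH 4.0, bovine liver β-galactosidase pH 6.8, coffee bean α-galactosidase pH 6.5, jack bean α-mannosidase pH 4.5, snail β-mannosidase pH 4.5. Stopped with 400 mM Na2CO3; released p-nitrophenol read at 400 nm.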

For experiment [1], the target named is T1, Beta-galactosidase (Bos taurus) (UniProt Q58D55).
T1 sequence (whole entry): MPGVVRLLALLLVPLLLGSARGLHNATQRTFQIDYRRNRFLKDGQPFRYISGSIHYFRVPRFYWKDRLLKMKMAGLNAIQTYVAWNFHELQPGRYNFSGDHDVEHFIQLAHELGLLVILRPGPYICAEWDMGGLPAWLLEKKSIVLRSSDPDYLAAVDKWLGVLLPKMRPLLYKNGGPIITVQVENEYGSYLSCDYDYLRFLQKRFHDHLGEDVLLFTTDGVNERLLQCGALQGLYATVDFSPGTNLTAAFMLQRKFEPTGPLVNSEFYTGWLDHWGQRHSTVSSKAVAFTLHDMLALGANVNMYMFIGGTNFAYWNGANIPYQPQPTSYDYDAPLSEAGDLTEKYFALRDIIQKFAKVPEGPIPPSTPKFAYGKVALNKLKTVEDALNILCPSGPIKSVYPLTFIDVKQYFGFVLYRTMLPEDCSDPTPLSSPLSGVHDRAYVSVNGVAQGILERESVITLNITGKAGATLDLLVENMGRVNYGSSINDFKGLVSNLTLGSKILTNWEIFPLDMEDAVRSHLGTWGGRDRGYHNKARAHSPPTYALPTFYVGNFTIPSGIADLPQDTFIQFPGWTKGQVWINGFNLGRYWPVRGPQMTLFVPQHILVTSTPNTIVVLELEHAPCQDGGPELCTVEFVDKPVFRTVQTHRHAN
The experiment can be described thus: Inhibition of bovine liver beta-galactosidase assessed as production of p-nitrophenol at 1000 uM by spectrophotometry. A digest of the protocol:
as §1

Experiment [2] has as its target Lactase/phlorizin hydrolase (Rattus norvegicus, UniProt Q02401). Briefly: Inhibition of rat intestinal lactase assessed as production of p-nitrophenol by spectrophotometry.
A further experiment has as its system Canavalia ensiformis. Briefly: Inhibition of jack beans alpha-mannosidase assessed as production of p-nitrophenol at 1000 uM by spectrophotometry. A digest of the protocol:
as §1

A further experiment has as its system Helix pomatia. The experiment can be described thus: Inhibition of snail beta-mannosidase assessed as production of p-nitrophenol at 1000 uM by spectrophotometry. A digest of the protocol: as §1
The test system of another experiment is Penicillium decumbens. Briefly: Inhibition of Penicillium decumbens alpha-L-rhamnosidase assessed as production of p-nitrophenol at 1000 uM by spectrophotometry. A digest of the protocol: as §1
Experiment [3] is described as follows: Inhibition of rat intestinal cellobiase assessed as production of p-nitrophenol by spectrophotometry.
Another experiment has as its system Oryza sativa. The conditions noted are these: 1000 uM.
Experiment [4] is filed under the species Rattus norvegicus. The conditions noted are these: 1000 uM.
Experiment [5] addresses Sucrase-isomaltase, intestinal (Rattus norvegicus) (UniProt P23739). The conditions noted are these: 1000 uM.
Experiment [6] has the same target. The conditions noted are these: 1000 uM. The source holds these as a separate data set.
The target in experiment [7] is T2, Tissue alpha-L-fucosidase (Bos taurus) (UniProt Q2KIM0).
T2 sequence (whole entry): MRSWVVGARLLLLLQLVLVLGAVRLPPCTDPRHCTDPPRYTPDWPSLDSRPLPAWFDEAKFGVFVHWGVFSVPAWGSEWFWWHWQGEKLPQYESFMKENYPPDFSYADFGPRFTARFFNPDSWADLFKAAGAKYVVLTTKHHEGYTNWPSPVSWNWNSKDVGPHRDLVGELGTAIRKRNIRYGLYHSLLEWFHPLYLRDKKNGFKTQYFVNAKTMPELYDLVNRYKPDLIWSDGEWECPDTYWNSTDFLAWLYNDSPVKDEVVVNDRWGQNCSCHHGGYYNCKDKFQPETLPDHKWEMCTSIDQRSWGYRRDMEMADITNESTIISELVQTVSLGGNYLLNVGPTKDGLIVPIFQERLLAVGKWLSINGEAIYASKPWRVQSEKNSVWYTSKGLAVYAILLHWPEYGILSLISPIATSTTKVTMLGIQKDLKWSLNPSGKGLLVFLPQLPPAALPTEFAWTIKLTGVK
Particulars: 1000 uM.

Experiment [8] in a line: Inhibition of almond beta-glucosidase assessed as production of p-nitrophenol using p-nitrophenyl glycoside as substrate by spectrophotometry.
The target in experiment [9] is T3, Glucosylceramidase (Bos taurus) (UniProt Q2KHZ8).
T3 sequence (whole entry): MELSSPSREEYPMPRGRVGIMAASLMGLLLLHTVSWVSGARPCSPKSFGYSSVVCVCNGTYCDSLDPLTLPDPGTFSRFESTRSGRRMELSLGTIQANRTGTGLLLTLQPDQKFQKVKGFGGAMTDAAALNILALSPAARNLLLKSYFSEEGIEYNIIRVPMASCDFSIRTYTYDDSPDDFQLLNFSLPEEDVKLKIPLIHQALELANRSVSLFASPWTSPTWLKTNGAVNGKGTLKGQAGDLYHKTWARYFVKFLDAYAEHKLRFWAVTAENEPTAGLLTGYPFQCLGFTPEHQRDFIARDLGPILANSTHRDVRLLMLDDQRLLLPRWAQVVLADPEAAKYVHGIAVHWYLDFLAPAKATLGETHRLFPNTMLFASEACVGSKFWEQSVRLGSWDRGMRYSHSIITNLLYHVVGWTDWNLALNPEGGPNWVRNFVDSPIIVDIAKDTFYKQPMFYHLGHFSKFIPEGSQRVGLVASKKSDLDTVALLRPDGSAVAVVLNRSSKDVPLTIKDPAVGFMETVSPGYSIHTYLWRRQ
The experiment can be described thus: Inhibition of bovine liver beta-glucosidase assessed as production of p-nitrophenol using p-nitrophenyl glycoside as substrate at 1000 uM by spectrophotometry.

For experiment [10], the species on record is Rattus norvegicus. The experiment can be described thus: Inhibition of rat intestinal cellobiase assessed as production of p-nitrophenol at 1000 uM by spectrophotometry.
The subject of a further experiment is Prunus dulcis. Particulars: 1000 uM.
The target of experiment [11] is T4, Lysosomal acid glucosylceramidase (Homo sapiens) (UniProt P04062).
T4 sequence (whole entry): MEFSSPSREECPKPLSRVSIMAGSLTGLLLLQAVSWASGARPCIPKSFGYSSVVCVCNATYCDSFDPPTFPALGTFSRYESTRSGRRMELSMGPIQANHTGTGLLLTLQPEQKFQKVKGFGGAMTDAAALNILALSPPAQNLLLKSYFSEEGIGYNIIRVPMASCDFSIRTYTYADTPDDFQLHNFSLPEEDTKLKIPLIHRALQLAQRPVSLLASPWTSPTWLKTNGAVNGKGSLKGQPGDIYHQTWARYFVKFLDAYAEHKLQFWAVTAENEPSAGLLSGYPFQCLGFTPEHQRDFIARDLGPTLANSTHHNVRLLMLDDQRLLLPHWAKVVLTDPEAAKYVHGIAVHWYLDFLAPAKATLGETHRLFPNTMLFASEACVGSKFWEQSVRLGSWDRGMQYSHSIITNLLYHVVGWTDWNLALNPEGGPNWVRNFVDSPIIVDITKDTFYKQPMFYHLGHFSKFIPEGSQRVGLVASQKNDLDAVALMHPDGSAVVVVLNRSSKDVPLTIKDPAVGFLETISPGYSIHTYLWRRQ
Particulars: 1000 uM.

Experiment [12] addresses Lactase/phlorizin hydrolase (Rattus norvegicus) (UniProt Q02401). Particulars: 1000 uM.
The nature of experiment [13]: Inhibition of rat intestinal maltase assessed as production of D-glucose using maltose as substrate after 10 to 30 mins by spectrophotometry. A digest of the protocol: (§2)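 Enzymes were rice α-glucosidase at pH 5.0 and rat small-intestine brush border membranes (Kessler method) at pH 5.8. Each reaction contained 25 mM maltose and enzyme and was incubated 10–30 min at 37 °C. Reactions were stopped by heating at 100 °C for 3 min, then centrifuged. Released D-glucose was measured with a glucose test reagent by absorbance at 505 nm.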

Experiment [14] in a line: Inhibition of rice alpha-glucosidase assessed as production of D-glucose using maltose as substrate after 10 to 30 mins by spectrophotometry. Set-up: species or system Oryza sativa. A digest of the protocol: as §2

Lactase/phlorizin hydrolase, sequence (Q02401 868-1928 limits assumed): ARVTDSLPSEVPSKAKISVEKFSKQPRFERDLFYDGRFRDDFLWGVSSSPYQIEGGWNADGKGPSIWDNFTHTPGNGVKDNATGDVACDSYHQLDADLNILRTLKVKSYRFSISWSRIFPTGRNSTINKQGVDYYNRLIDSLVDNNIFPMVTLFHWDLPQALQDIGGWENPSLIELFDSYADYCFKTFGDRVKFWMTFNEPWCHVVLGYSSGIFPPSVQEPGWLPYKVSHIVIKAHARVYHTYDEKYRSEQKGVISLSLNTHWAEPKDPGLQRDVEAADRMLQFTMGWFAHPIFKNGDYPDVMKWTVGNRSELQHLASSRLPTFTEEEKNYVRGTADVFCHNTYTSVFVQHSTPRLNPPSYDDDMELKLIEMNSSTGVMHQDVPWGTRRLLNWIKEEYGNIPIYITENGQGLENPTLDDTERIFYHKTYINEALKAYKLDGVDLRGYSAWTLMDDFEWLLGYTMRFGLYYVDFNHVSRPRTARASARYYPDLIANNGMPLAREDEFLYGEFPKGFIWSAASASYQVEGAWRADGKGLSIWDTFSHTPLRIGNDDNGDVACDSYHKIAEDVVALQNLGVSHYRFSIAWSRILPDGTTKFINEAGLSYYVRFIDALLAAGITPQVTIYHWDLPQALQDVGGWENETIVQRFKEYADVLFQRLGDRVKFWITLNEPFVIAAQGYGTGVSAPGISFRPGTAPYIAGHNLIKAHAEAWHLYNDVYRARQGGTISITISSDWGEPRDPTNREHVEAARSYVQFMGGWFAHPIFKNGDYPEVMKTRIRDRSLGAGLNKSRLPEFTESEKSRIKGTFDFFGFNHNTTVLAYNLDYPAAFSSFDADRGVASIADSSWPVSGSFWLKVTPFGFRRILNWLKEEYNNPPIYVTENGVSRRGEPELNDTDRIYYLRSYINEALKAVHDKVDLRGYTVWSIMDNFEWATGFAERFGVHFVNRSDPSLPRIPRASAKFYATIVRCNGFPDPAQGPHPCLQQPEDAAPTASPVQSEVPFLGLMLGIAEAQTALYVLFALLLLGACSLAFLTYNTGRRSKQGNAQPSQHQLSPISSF
Lactase/phlorizin hydrolase (Rattus norvegicus), sequence (Q02401 868-1928 limits assumed): as above
Sucrase-isomaltase, intestinal (Rattus norvegicus), sequence (P23739 1-1013 limits assumed): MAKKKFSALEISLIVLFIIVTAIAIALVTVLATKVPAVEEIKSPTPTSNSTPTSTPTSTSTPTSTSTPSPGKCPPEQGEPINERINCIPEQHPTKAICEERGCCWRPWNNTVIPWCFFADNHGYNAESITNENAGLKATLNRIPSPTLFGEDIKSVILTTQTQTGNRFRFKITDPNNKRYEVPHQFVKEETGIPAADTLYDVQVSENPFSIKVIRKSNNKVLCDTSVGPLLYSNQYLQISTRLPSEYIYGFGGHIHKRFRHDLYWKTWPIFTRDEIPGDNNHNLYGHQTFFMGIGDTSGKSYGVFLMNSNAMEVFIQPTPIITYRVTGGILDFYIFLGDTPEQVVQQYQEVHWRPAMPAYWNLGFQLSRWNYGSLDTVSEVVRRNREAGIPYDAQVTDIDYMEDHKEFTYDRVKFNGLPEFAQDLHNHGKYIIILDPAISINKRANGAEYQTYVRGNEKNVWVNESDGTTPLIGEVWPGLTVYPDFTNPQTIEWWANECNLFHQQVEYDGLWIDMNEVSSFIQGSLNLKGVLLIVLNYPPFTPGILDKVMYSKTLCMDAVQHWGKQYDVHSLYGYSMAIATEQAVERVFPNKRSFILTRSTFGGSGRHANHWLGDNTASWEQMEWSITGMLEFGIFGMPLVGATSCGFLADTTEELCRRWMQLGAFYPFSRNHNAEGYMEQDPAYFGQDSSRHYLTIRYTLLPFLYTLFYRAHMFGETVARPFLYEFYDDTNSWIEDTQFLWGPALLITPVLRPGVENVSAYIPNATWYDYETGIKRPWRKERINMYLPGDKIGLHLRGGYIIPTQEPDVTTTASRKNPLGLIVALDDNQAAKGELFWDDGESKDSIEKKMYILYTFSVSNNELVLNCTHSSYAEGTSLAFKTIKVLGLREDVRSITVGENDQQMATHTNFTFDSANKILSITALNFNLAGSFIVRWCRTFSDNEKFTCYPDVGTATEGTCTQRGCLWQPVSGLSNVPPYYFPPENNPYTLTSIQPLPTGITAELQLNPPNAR
Sucrase-isomaltase, intestinal (Rattus norvegicus), sequence (P23739 1014-1841 limits assumed): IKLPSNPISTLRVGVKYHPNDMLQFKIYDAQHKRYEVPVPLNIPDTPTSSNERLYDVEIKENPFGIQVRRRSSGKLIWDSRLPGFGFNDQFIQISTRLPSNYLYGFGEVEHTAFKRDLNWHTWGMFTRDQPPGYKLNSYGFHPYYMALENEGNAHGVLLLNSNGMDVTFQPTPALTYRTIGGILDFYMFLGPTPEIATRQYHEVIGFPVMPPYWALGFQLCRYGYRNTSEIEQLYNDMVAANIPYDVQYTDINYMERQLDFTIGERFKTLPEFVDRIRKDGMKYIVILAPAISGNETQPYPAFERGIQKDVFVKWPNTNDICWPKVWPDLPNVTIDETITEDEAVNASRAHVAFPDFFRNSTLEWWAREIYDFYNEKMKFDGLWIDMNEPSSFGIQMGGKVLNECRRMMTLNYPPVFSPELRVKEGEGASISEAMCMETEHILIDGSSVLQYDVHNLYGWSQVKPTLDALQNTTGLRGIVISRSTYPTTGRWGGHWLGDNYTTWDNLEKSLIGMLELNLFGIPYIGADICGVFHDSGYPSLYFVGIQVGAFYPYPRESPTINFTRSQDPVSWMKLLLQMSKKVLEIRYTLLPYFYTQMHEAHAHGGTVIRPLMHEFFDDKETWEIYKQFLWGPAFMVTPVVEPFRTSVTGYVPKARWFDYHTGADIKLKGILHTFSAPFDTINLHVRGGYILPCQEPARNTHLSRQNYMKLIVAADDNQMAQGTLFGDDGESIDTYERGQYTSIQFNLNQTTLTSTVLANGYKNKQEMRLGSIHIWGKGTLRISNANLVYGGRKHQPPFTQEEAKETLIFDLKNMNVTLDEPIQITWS

In general, inhibition refers to the share of the control response that was lost under treatment. Broadly, the IC50 is the concentration that inhibits the measured activity by half. With `OC[C@H]1CNC[C@H](O)[C@@H]1O`, the inhibition (with Coffea; in experiment [1]; in the experiment with Canavalia ensiformis; with Helix pomatia; in the experiment on Penicillium decumbens; in the experiment with Oryza sativa) was < 50% in each case. For the same molecule, the inhibition (in the experiment filed under Rattus norvegicus [4]; in experiment [5]; in experiment [6]; in experiment [7]; in experiment [9]) was < 50% throughout. The IC50 in [2] stood at 52 µM; in [3] it was 334 µM; in experiment [8], 443 µM.

For the molecule `OC[C@@H]1CNC[C@@H](O)[C@H]1O`, the inhibition (in the experiment filed under Rattus norvegicus [10]; in the experiment on Coffea; in [1]; in the experiment on Canavalia ensiformis; in the experiment on Helix pomatia; with Penicillium decumbens) was < 50% in each case. In addition, the inhibition (in the experiment with Oryza sativa; in the experiment filed under Rattus norvegicus [4]; in experiment [5]; in experiment [6]; with Prunus dulcis; in [11]) was < 50% each time. The inhibition in experiment [7] and in [9] was < 50% each time. Moreover, the IC50 in [2] is 469 µM.

For the molecule `OC[C@@H]1NCC[C@H](O)[C@H]1O`, the inhibition (in the experiment listed under Rattus norvegicus [10]; in the experiment on Coffea; in experiment [1]; with Canavalia ensiformis; in the experiment on Helix pomatia; in the experiment with Penicillium decumbens) was < 50% throughout. Moreover, the inhibition (with Oryza sativa; in the experiment filed under Rattus norvegicus [4]; in [5]; in experiment [6]; in the experiment with Prunus dulcis; in [11]) was < 50% in each case. Also, the inhibition in experiment [7], in experiment [12] and in experiment [9] was < 50% in each case.

Turning to `OC[C@@H]1NCC[C@H](O)[C@@H]1O`, the inhibition (in the experiment listed under Rattus norvegicus [10]; in the experiment with Coffea; in experiment [1]; in the experiment with Canavalia ensiformis; in the experiment on Helix pomatia; with Penicillium decumbens) was < 50% each time. In addition, the inhibition (in the experiment on Oryza sativa; in the experiment listed under Rattus norvegicus [4]; in [5]; in experiment [6]; in the experiment on Prunus dulcis; in experiment [11]) was < 50% each time. Besides, the inhibition in experiment [7], in experiment [12] and in experiment [9] was < 50% throughout.

As for `OC[C@H]1NCC[C@H](O)[C@H]1O`, the inhibition (in the experiment filed under Rattus norvegicus [10]; with Coffea; in experiment [1]; in the experiment on Canavalia ensiformis; with Helix pomatia; in the experiment on Penicillium decumbens) was < 50% throughout. The inhibition (in the experiment on Oryza sativa; in the experiment filed under Rattus norvegicus [4]; in the experiment on Prunus dulcis; in experiment [11]; in experiment [7]; in [12]) was < 50% throughout. Besides, in experiment [9], the inhibition was < 50%.

As for `OC[C@H]1CNC[C@H](O)[C@H]1O`, the inhibition (in the experiment on Coffea; in experiment [1]; in the experiment with Canavalia ensiformis; with Helix pomatia; with Penicillium decumbens; in the experiment with Oryza sativa) was < 50% each time. Moreover, the inhibition (in the experiment listed under Rattus norvegicus [4]; in [5]; in experiment [6]; in the experiment on Prunus dulcis; in experiment [11]; in experiment [7]) was < 50% in each case. Further, in [9], the inhibition is < 50%. Moreover, the IC50 in experiment [2] turned out to be 211 µM; in experiment [3] it was 912 µM.

Consider `OC[C@@H]1NC[C@@H](O)[C@H](O)[C@H]1O`, for which the inhibition (in the experiment listed under Rattus norvegicus [10]; in the experiment with Coffea; in the experiment with Canavalia ensiformis; in the experiment with Helix pomatia; in the experiment on Penicillium decumbens; in [9]) was < 50% each time. The IC50 worked out at 28 µM in experiment [13], 4.3 µM in [14] and 980 µM in experiment [8].

In the case of `OC[C@H]1NCC[C@H](O)[C@@H]1O`, the inhibition (in the experiment with Coffea; with Canavalia ensiformis; in the experiment on Helix pomatia; with Penicillium decumbens; in the experiment listed under Rattus norvegicus [4]; in experiment [5]) was < 50% throughout. In addition, the inhibition in experiment [6], in experiment [11] and in experiment [7] was < 50% in each case. In addition, the IC50 came to 4.3 µM in experiment [2], 39 µM in experiment [3], 120 µM in [14] and 120 µM in experiment [8].
